Data: PMC10460140 (Angewandte Chemie (International ed. in English), 2023)
“Also recorded” adds a separate entry of the source. Where a SMILES comes first, the peptide text is derived from it. Bridges are numbered along the chain shown (N, C = ends). Roman numbers before positions name the chains, in order. Side-chain parts run from the residue outwards. [ ]: non-standard residue; d: D form. The star is where a group is joined. X1 = CN(C)c1ccc2c(-c3ccc(C(=O)*)cc3C(=O)[O-])c3ccc(=[N+](C)C)cc-3oc2c1; Biotin = O=C1N[C@H]2[C@H](CS[C@H]2CCCCC(=O)*)N1; PEG4 = NCCOCCOCCOCCOCCC(=O)O; Alloc = C=CCOC(=O)*; βAla = NCCC(=O)O

What was measured:
recombinant mKlotho = experiment: Pull-down of recombinant mKlotho from CaSki cell lysate; format: binding, mouse
Procedure, shortened: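 Recombinant mouse Klotho was spiked into lysate of CaSki cells (human cervical cancer line, minimal endogenous Klotho) at a final 100 nM. It was pulled down with biotinylated peptide. For self-competition, unlabeled peptide or scrambled control was added to the lysate. Klotho identity was checked against a KM2076 antibody pull-down by band size. Pull-down was quantified (n=2), with ANOVA.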

endogenous hKlotho = experiment: Pull-down of endogenous hKlotho from HK-2 cell lysate; format: binding, human; conditions: probe 200 nM; 300 μg total protein; 30 min room temperature; western blot; n=2
MDM2 = experiment: Direct binding by BLI, MDM2; conditions: KB2-Biotin immobilized on streptavidin tips; MDM2 7.8-1000 nM; n=2
12CA5 = experiment: Direct binding by BLI, 12CA5; conditions: KB2-Biotin immobilized on streptavidin tips; 12CA5 7.8-1000 nM; n=2
[1] = tested on: Klotho-deficient CaSki cells; experiment: Fluorescence microscopy imaging of CaSki cells; format: cell-based, human; conditions: KB2-TAMRA 500 nM, 5 min; fixation after treatment
HK-2 cells = experiment: Co-localization with nucleus dye DAPI in HK-2 cells; format: cell-based, human; conditions: KB2-TAMRA 500 nM 5 min or antibody overnight, DAPI stain
Procedure, shortened: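 HK-2 cells labelled with fluorescent peptide probe at 500 nM for 5 min, or with anti-Klotho antibody KM2076 (overnight incubation, then permeabilisation and secondary antibody). Nuclei stained with DAPI. Co-localisation of the DAPI signal with the probe or antibody signal was quantified as a Pearson correlation coefficient.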

[2] = tested on: endogenous total hKlotho in HK-2 cells; experiment: Fluorescence microscopy imaging of fixed HK-2 cells; format: cell-based, human; conditions: HK-2 cells transfected with KL siRNA, KB2-TAMRA 500 nM; n=5
Procedure, shortened: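 HK-2 cells were left untransfected, mock-transfected, or transfected with a pooled KL siRNA using RNAiMAX. They were then co-treated with TAMRA-labelled peptide (500 nM) plus WGA Alexa Fluor 350 membrane stain and fixed after treatment. Imaging used ex/em 542/597 nm for TAMRA and 390/435 nm for WGA. Normalised integrated fluorescence was quantified (n=5), with ANOVA.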

Compound: CSCC[C@H](NC(=O)[C@@H]1CCCN1C(C)=O)C(=O)N[C@@H](C)C(=O)N[C@@H](CO)C(=O)N[C@@H](CC(=O)O)C(=O)N1CCC[C@H]1C(=O)N[C@@H](CC(C)C)C(=O)NCC(=O)N[C@H](C(=O)N[C@H](C(=O)N[C@@H](CCCNC(=N)N)C(=O)N1CCC[C@H]1C(=O)N[C@@H](CCCNC(=N)N)C(=O)N[C@@H](C)C(=O)N[C@@H](CCCNC(=N)N)C(=O)N[C@@H](C)C(=O)NCCCC[C@H](NC(=O)[C@H](C)NC(=O)[C@H](CCCNC(=N)N)NC(=O)[C@H](C)NC(=O)[C@H](CCCNC(=N)N)NC(=O)[C@@H]1CCCN1C(=O)[C@H](CCCNC(=N)N)NC(=O)[C@@H](NC(=O)[C@@H](NC(=O)CNC(=O)[C@H](CC(C)C)NC(=O)[C@@H]1CCCN1C(=O)[C@H](CC(=O)O)NC(=O)[C@H](CO)NC(=O)[C@H](C)NC(=O)[C@H](CCSC)NC(=O)[C@@H]1CCCN1C(C)=O)C(C)C)C(C)C)C(=O)NCCC(=O)N[C@@H](CCCCNC(=O)CCOCCOCCOCCOCCNC(=O)CCCC[C@@H]1SC[C@@H]2NC(=O)N[C@@H]21)C(N)=O)C(C)C)C(C)C [KB2-Biotin] (I: Ac-PMASDPLGVVRPRARAK[βAla]K([PEG4-Biotin])-NH2 / II: Ac-PMASDPLGVVRPRARA; amide I:17-II:C; N-terminus assumed)
- selectivity of pull-down (silver stain) (recombinant mKlotho; pull-down eluents, probe 200 nM, CaSki lysate with mKlotho 0.1 μM): only significantly enriched protein
- enrichment of endogenous hKlotho from HK-2 cell lysate (endogenous hKlotho): enriched hKlotho; also recorded: significantly enriched
- association to MDM2 (in words) (MDM2): no association
- association to 12CA5 (in words) (12CA5): no association

Compound: CSCC[C@H](NC(=O)[C@@H]1CCCN1C(C)=O)C(=O)N[C@@H](C)C(=O)N[C@@H](CO)C(=O)N[C@@H](CC(=O)O)C(=O)N1CCC[C@H]1C(=O)N[C@@H](CC(C)C)C(=O)NCC(=O)N[C@H](C(=O)N[C@H](C(=O)N[C@@H](CCCNC(=N)N)C(=O)N1CCC[C@H]1C(=O)N[C@@H](CCCNC(=N)N)C(=O)N[C@@H](C)C(=O)N[C@@H](CCCNC(=N)N)C(=O)N[C@@H](C)C(=O)NCCCC[C@H](NC(=O)[C@H](C)NC(=O)[C@H](CCCNC(=N)N)NC(=O)[C@H](C)NC(=O)[C@H](CCCNC(=N)N)NC(=O)[C@@H]1CCCN1C(=O)[C@H](CCCNC(=N)N)NC(=O)[C@@H](NC(=O)[C@@H](NC(=O)CNC(=O)[C@H](CC(C)C)NC(=O)[C@@H]1CCCN1C(=O)[C@H](CC(=O)O)NC(=O)[C@H](CO)NC(=O)[C@H](C)NC(=O)[C@H](CCSC)NC(=O)[C@@H]1CCCN1C(C)=O)C(C)C)C(C)C)C(=O)NCCC(=O)N[C@@H](CCCCNC(=O)c1ccc(-c2c3ccc(=[N+](C)C)cc-3oc3cc(N(C)C)ccc23)c(C(=O)[O-])c1)C(N)=O)C(C)C)C(C)C [KB2-TAMRA] (I: Ac-PMASDPLGVVRPRARAK[βAla]K(X1)-NH2 / II: Ac-PMASDPLGVVRPRARA; amide I:17-II:C; N-terminus assumed)
- fluorescence intensity in CaSki cells relative to HK-2 cells [1]: significantly lower fluorescence intensity
- Pearson correlation coefficient (r) for overlap with DAPI (HK-2 cells): 0.29
- fluorescence after Klotho knock-down by KL siRNA [2]: reduced the fluorescence

Compound: C=CCOC(=O)NCCCC[C@H](NC(=O)CCNC(=O)[C@H](CCCCNC(=O)[C@H](C)NC(=O)[C@H](CCCNC(=N)N)NC(=O)[C@H](C)NC(=O)[C@H](CCCNC(=N)N)NC(=O)[C@@H]1CCCN1C(=O)[C@H](CCCNC(=N)N)NC(=O)[C@@H](NC(=O)[C@@H](NC(=O)CNC(=O)[C@H](CC(C)C)NC(=O)[C@@H]1CCCN1C(=O)[C@H](CC(=O)O)NC(=O)[C@H](CO)NC(=O)[C@H](C)NC(=O)[C@H](CCSC)NC(=O)[C@@H]1CCCN1)C(C)C)C(C)C)NC(=O)[C@H](C)NC(=O)[C@H](CCCNC(=N)N)NC(=O)[C@H](C)NC(=O)[C@H](CCCNC(=N)N)NC(=O)[C@@H]1CCCN1C(=O)[C@H](CCCNC(=N)N)NC(=O)[C@@H](NC(=O)[C@@H](NC(=O)CNC(=O)[C@H](CC(C)C)NC(=O)[C@@H]1CCCN1C(=O)[C@H](CC(=O)O)NC(=O)[C@H](CO)NC(=O)[C@H](C)NC(=O)[C@H](CCSC)NC(=O)[C@@H]1CCCN1)C(C)C)C(C)C)C(N)=O [KB2] (I: H-PMASDPLGVVRPRARAK[βAla]K(Alloc)-NH2 / II: H-PMASDPLGVVRPRARA; amide I:17-II:C)
- competition of mKlotho pull-down by KB2-Biotin (recombinant mKlotho; unlabeled peptide pre-incubated 15 min in lysate before KB2-Biotin, n=2): competed off
